The target of data set [1] is T1, Cholesteryl ester transfer protein (Homo sapiens, UniProt P11597).
T1 sequence (P11597 whole entry): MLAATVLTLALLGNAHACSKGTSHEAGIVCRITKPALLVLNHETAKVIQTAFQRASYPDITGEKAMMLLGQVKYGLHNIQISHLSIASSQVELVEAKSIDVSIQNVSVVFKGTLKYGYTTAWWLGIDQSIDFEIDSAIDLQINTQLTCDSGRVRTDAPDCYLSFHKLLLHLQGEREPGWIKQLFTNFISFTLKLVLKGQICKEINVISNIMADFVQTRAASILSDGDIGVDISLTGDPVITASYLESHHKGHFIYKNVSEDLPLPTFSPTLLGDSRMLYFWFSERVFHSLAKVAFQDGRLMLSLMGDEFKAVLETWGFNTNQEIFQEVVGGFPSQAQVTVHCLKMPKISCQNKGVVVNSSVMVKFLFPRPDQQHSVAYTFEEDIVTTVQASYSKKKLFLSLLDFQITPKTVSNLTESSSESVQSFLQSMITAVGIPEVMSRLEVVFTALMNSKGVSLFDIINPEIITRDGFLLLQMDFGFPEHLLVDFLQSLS
The data set can be described thus: Concentration required for 50% inhibition of cholesteryl ester transfer protein in presence of buffer.

For data set [2], the target named is T2, Cholesteryl ester transfer protein (Homo sapiens) (UniProt P11597).
T2 sequence (whole entry): T1 sequence (P11597 whole entry)
To be noted: Cricetulus griseus; 33 mg/kg.

The target in data set [3] is T1, Cholesteryl ester transfer protein. The data set can be described thus: Inhibition of cholesteryl ester transfer protein in presence of human serum. An outline of the steps:
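CETP-mediated transfer of [³H]CE from HDL donor particles, measured with human serum supplying LDL, VLDL and human CETP.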

Data set [4] deals with Mus musculus. As to the kind of experiment: Oral dosing of qd for 5 days at 30 mg/kg had percent increase of HDLc in hCEPT transgenic mice. Format: functional. An outline of the steps:
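C57bl mice transgenic for human CETP (plasma hCETP 2–20 µg/mL), fed cholesterol- and fat-supplemented chow for at least 2 weeks. Dosed orally at 30 mg/kg once daily for 5 days. Serum then analysed by size exclusion chromatography on two Superose 6 columns for relative VLDLc, LDLc and HDLc.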

The subject of data set [5] is Mus musculus. The data set can be described thus: Inhibition of CETP-mediated transfer ex vivo after 30 min in hCEPT transgenic mice by a single dose at 30 mg/kg. To be noted: 0.5 h. Format: functional. A digest of the protocol: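 C57Bl/6 mice homozygous for the human CETP gene, fed high-fat chow for at least 2 weeks. Single 30 mg/kg iv bolus in 10% ethanol/90% PEG; controls got vehicle. 0.05 mL [³H]CE-HDL (human HDL) was given into the tail vein. After 30 min, EDTA blood was taken and plasma obtained at 4 °C. Gel filtration gave the [³H]CE proportion in VLDL, LDL and HDL, compared with controls.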

Data set [6] has as its target T2, Cholesteryl ester transfer protein (Homo sapiens). To be noted: Cricetulus griseus; 30 mg/kg.
Data set [7] in a line: Bioavailability in mice was reported. Format: ADME, organism-based. To be noted: mouse, in vivo.

Experimental findings from ChEMBL document CHEMBL1135762, “Chiral N,N-disubstituted trifluoro-3-amino-2-propanols are potent inhibitors of cholesteryl ester transfer protein” (J Med Chem, 2002) are described below.

As usually defined, the IC50 is the concentration that inhibits the measured activity by half. Regarding `Cc1ccc(N(Cc2cccc(C(F)(F)F)c2)CC(O)C(F)(F)F)cc1` (stereo not given), the IC50 in data set [1] was greater than 100 µM.

Consider `OC(CN(Cc1cccc(OC(F)(F)C(F)F)c1)c1cccc(F)c1)C(F)(F)F` (stereo not given), for which the IC50 in data set [1] is 4.5 µM. The same measure, in the same setting: next, `COC(=O)c1cccc(CN(CC(O)C(F)(F)F)c2cccc(Oc3ccccc3)c2)c1` (stereo not given): 16 µM; `OC(CN(Cc1cccc(Oc2cccc(C(F)(F)F)c2)c1)c1cccc(F)c1)C(F)(F)F` (stereo not given): greater than 100 µM.

For the compound `OC(CN(Cc1cccc(C(F)(F)F)c1)c1cccc(F)c1)C(F)(F)F` (stereo not given), in data set [1], the IC50 is 37 µM. For `OC(CN(Cc1cccc(C(F)(F)F)c1)c1cccc(Cl)c1)C(F)(F)F` (stereo not given), the IC50 in data set [1] is 12 µM. As to `Cc1ccc(CN(CC(O)C(F)(F)F)c2cccc(F)c2)cc1` (stereo not given), the IC50 in data set [1] was 65 µM. In the case of `OC(CN(Cc1cccc(OC(F)(F)F)c1)c1cccc(Oc2ccccc2)c1)c1ccccc1` (stereo not given), the IC50 in data set [1] was greater than 50 µM.

On to `C=CC(O)CN(Cc1cccc(OC(F)(F)F)c1)c1cccc(Oc2ccccc2)c1` (stereo not given), for which, in data set [1], the IC50 is greater than 50 µM.

As usually defined, the inhibition is how much of the control response was suppressed. A low value points to a response near the control. `O[C@H](CN(Cc1cccc(OC(F)(F)C(F)F)c1)c1cccc(Oc2ccccc2)c1)C(F)(F)F` displayed an inhibition in data set [2] of 30%. As for `Cc1ccccc1CN(CC(O)C(F)(F)F)c1cccc(F)c1` (stereo not given), the IC50 in data set [1] is greater than 100 µM. On the same count and under the same terms, next, `CC(C)(O)c1cccc(CN(CC(O)C(F)(F)F)c2cccc(Oc3ccccc3)c2)c1` (stereo not given): 7.8 µM; `OC(CN(Cc1cccc(C2CCCC2)c1)c1cccc(Oc2ccccc2)c1)C(F)(F)F` (stereo not given): 0.3 µM. `CC(C)(C)Oc1cccc(CN(CC(O)C(F)(F)F)c2cccc(Oc3ccccc3)c2)c1` (stereo not given): the results for the IC50 in data set [3] and in data set [1] were 29 µM and 0.66 µM, respectively. For the compound `OC(Cc1ccccc1)CN(Cc1cccc(OC(F)(F)F)c1)c1cccc(Oc2ccccc2)c1` (stereo not given), in data set [1], the IC50 is greater than 50 µM. As for `OC(COc1cccc(CN(CC(O)C(F)(F)F)c2cccc(Oc3ccccc3)c2)c1)C(F)(F)F` (stereo not given), the values for the IC50 in data set [3] and in data set [1] were 62 µM and 1.3 µM, respectively.

Take `Cc1ccccc1N(Cc1cccc(C(F)(F)F)c1)CC(O)C(F)(F)F` (stereo not given): the IC50 in data set [1] was greater than 100 µM. The inhibition in vivo is the drop in the measured response relative to a control, in per cent. A high value points to strong suppression. As a reminder, the bioavailability is the share of a dose that reaches the circulation, judged against a reference dose that is usually intravenous. For the compound `OC(CN(Cc1cccc(OC(F)(F)C(F)F)c1)c1cccc(Oc2ccccc2)c1)C(F)(F)F` (stereo not given), the Increase with Mus musculus [4] turned out to be 20%. The same compound registered an inhibition in vivo at 30 mg/kg in the data set on Mus musculus [5] of 50%. Moreover, in data set [6], the inhibition is 30%. The compound further showed a bioavailability in data set [7] of less than 10%. With `COc1cccc(CN(CC(O)C(F)(F)F)c2cccc(Oc3ccccc3)c2)c1` (stereo not given), the IC50 in data set [3] is greater than 200 µM; in data set [1] it was 15 µM.
